The text below walks through data of article PMC10583834 (Chemical Research in Toxicology, 2023).

Broadly, the pKi is the Ki on a negative log10 scale, so that one unit is a factor of ten.

pKi: −log10 of the molar value.

The test system of one data set is CYP3A4. The conditions noted are these: CYP3A4 inactivation in human liver microsomes; cited from earlier work. Background: Microsomes from liver hold many membrane-bound enzymes, among them those of drug oxidation.
In another data set the test system is women. Particulars: cited from earlier work.
The next data set has as its target T1, recombinant CYP2B6 (Homo sapiens, UniProt P20813).
T1 sequence (P20813 1-491): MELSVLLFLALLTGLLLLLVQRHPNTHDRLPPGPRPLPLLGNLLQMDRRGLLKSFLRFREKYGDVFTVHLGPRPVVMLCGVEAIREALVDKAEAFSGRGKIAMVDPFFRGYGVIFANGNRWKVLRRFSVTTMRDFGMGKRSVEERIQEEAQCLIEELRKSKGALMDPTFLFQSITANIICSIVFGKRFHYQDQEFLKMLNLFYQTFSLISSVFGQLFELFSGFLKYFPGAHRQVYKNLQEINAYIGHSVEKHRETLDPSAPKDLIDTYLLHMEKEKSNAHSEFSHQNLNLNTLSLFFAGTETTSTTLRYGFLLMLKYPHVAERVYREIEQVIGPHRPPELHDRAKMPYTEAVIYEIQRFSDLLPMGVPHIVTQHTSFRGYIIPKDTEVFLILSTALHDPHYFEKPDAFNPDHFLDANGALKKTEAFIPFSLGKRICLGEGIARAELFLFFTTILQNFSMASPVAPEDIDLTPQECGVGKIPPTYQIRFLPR
The data set can be described thus: Glutathione trapping and metabolite formation with recombinant CYP2B6. The conditions noted are these: recombinant CYP2B6 100 pmol/mL, 1 mM GSH, 60 min. It counts as in vitro ADME. The essentials:
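Test compound at 50 or 100 μM was incubated with recombinant CYP2B6 (100 pmol/mL) in 100 mM potassium phosphate pH 7.4, 3 mM MgCl2 and 1 mM reduced GSH. Reactions were started with NADPH-regenerating mix, with no-NADPH controls, for 60 min. Methanol stop contained 1 μM 4OH-MDZ internal standard. Samples were centrifuged 20 min at 2000 × g, 4 °C. Supernatants were analysed by LC-UV(280 nm)-MS for metabolites and GSH adducts.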

With `Cc1ccnc2c1NC(=O)c1cccnc1N2C1CC1` [NVP, Nevirapine], the pKi with CYP3A4 was […]. Besides, the “Increased risk for severe rash reactions in women” value with women is 7 fold. Besides, the GSH metabolite formation entry on recombinant CYP2B6 is “no GSH metabolite was detected”.
